NR2E3 ag-1: human photoreceptor-specific nuclear receptor agonism. inhibition of corepressor binding, % at 3.98 µM. CHO-S Gal4-NCOR/VP16-NR2E3 two-hybrid, luciferase. Q9Y5X4. AID 602229. 0.35% of 360,000 active;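 active = inhibition above the mean of all tested compounds plus 3 SD, cut at about 70% in these data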;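 note: 0% = DMSO with NR2E3 transfected cells and 100% = cells lacking NR2E3 construct; higher means lower luciferase signal from less NR2E3 corepressor binding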
Target sequence (Q9Y5X4 whole entry, looked up, the tested form may be a part): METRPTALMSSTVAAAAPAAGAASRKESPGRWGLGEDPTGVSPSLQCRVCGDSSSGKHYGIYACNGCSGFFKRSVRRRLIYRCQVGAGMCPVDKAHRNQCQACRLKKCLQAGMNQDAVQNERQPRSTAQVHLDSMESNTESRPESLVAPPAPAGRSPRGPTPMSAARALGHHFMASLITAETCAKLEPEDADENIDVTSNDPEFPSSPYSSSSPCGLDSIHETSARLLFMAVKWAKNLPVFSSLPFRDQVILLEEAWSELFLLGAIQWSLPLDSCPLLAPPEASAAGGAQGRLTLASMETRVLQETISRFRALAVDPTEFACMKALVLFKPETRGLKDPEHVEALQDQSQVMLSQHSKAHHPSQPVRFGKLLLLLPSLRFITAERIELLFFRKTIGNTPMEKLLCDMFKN
NR2E3 ag-2: agonists of human nuclear receptor NR2E3; inhibition of corepressor binding, % at 4.78 µM; 0.12% of 320,000 active; GST-NR2E3/biotin-RetCOR TR-FRET, 1536-well;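 active = percent inhibition above the cutoff of mean plus 3 SD of all tested compounds, set per screening campaign, cut at about 20% in these data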;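 note: 0% = DMSO wells and 100% = biotin wells as full block of FRET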
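System: GST-tagged NR2E3 plus biotinylated RetCOR corepressor; Amount: 1.35 nM GST-tagged NR2E3 final; Dosing: single nominal compound dose of 4.8 µM; Schedule: 5 h incubation at 4 °C; Technique: TR-FRET with europium anti-GST and streptavidin-D2, 340 nm excitation; Controls: biotin wells as high control, 0.6% DMSO wells as low control.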
Vif inh: blocks HIV Vif function; HEK293T cells, Vif self-association by quenched fluorescence, imaging, 24 h; inhibition, % at 7.49 µM; 0.35% of 340,000 active; AID 602346; in the data active = inhibition above about 50%, passing the limit was not always enough
core dimer inh: HCV core protein dimerization inhibition; inhibition, % at 5 µM; TR-FRET GST/Flag-core106 dimerization, 1536-well; 0.33% of 300,000 active;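 active = inhibition above the mean of all tested compounds plus 3 SD, set per screening campaign, cut at about 45% in these data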
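Assay system: tagged HCV core106 pair (GST and Flag); medium: KF-containing HEPES buffer, pH 7.45, DTT, CHAPS, BSA; also added: Eu donor and XL665 acceptor anti-tag antibodies; dosing: 5 µM single dose; timing: compound-protein-antibody incubation 4 h at 22.5 °C; signal: TR-FRET 671 and 617 nm emission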
DAGLB inhibitor: diacylglycerol lipase beta (human) inhibition; HEK293T DAGLB membrane lysate, EnzChek fluorogenic substrate; Q8NCG7; inhibition, % at 5.17 µM; 0.059% of 340,000 active; in the data active = inhibition above about 34%;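 note: 0% = enzyme with vehicle and 100% = wells lacking enzyme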
MT1-MMP act inh: MT1-MMP (human) activation inhibition | HT1080 RFP-PRO-GFP cells, GFP/RFP ratio fluorescence, overnight; percent of plate control window, DMSO zero | GFP/RFP ratio change, % at 20 µM | 0.061% of 360,000 active | AID 651647;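 active = GFP/RFP ratio change of at least 30% with cell ATP level not reduced by more than half and red fluorescence within 50% of control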
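Compound: 20 µM single dose, 1% DMSO / System: HT1080 RFP-PRO-GFP cells / Controls: DMSO and RFP-L50D-GFP cell wells / Read-out basis: GFP/RFP fluorescence ratio / Schedule: overnight compound exposure at 37 °C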
NR2E3 ag confirm: confirmation of human NR2E3 agonists; shares compounds with NR2E3 ag-1; CHO-S mammalian two-hybrid NR2E3-NCOR, luciferase luminescence; inhibition, % at 3.98 µM; 51% of 2,300 active; AID 624378;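 active = average inhibition above a cutoff equal to the mean inhibition of all tested compounds plus one SD, cut at about 70% in these data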;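 note: 0% = DMSO in NR2E3 cells and 100% = DMSO in cells lacking NR2E3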
VP16 counter: GAL4-VP16 reporter inhibition in NR2E3 agonist counterscreen | 29% of 2,300 active | inhibition, % at 3.98 µM | CHO-S GAL4-VP16 luciferase reporter, luminescence | shares compounds with NR2E3 ag-1;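 active = mean inhibition above a cutoff equal to the average over all tested compounds plus one standard deviation, cut at about 70% in these data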;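 note: luciferase from a UAS reporter driven by GAL4-VP16 transactivation; 0% = DMSO with VP16-transfected cells and 100% = DMSO with cells lacking VP16; higher means less reporter light so more repression of VP16 activity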
* = called active by the depositor; . = not tested or not shown. The list is not random: actives were taken first. Their share in the collection is about 1.1%.

SMILES	NR2E3 ag-1	NR2E3 ag-2	Vif inh	core dimer inh	DAGLB inhibitor	MT1-MMP act inh	NR2E3 ag confirm	VP16 counter
NC(=O)c1ccccc1OCC(=O)O	-0.2	-2.5	9.8	-2.9	0.8	-1.7	.	.
Clc1ccc(-c2nnc(CSc3nnc(-c4cccs4)n3Cc3ccccc3)o2)cc1	74.3*	0.2	-13.7	19.1	-0.9	-6.4	87.7*	74.1*
CC(=O)Nc1nc(C2CC2)cc(-c2ccccc2)c1C#N	13.5	-2.8	-1.9	2.5	-1.3	-4.6	.	.
CN(CC(=O)Nc1ccc(Cl)c(C(F)(F)F)c1)C(=O)c1ccc(N2CCOCC2)c([N+](=O)[O-])c1	63.3	-0.8	.	-1.3	9.3	7.2	63.4	58.8
Cc1ccc([C@H]2C(C(=O)O)=CC[C@@H](c3ccc(Cl)cc3)N2S(=O)(=O)c2ccccc2C)cc1	48.0	.	.	.	0.0	2.0	27.6	30.7
Cc1cc(N2CCOCC2)nc(NCc2ccccc2)n1	53.3	3.2	5.8	-6.0	-1.0	4.7	53.2	59.5
Cc1nc2ccc(NS(=O)(=O)c3ccc(Br)cc3)cc2s1	84.9*	1.1	-3.9	.	-1.3	-4.8	96.9*	76.1*
CCCCOc1ccc(C(=O)NCC(=O)N2CC(C)CC(C)C2)cc1 (stereo unspecified)	0.4	1.0	9.2	.	-1.9	4.5	.	.
CCc1ccc([C@@H]2CC=C(C(=O)O)[C@H](c3ccc(Cl)cc3)N2S(=O)(=O)c2ccc(C)cc2)cc1	76.4*	3.6	8.3	19.0	12.6	-2.3	55.8	39.9
Cc1nc2ccc(NS(=O)(=O)c3c(C)c(C)cc(C)c3C)cc2s1	9.5	3.2	-3.4	4.4	-7.2	-8.7	.	.
CC1=C/C(=N\NC(=S)Nc2cccnc2)CC(C)(C)C1	80.2*	.	0.3	.	-4.7	6.7	-24.6	0.7
COc1ccc(-n2c(C)cc(C(=O)COC(=O)c3ccc(O)cc3O)c2C)cc1	59.4	0.3	.	.	-4.5	-10.3	88.8*	49.1
COc1ccc(S(=O)(=O)Nc2ccc(N3CCOCC3)cc2)cc1	12.3	-0.8	.	4.5	-0.6	0.8	.	.
Cc1cccc(C)c1N1CCN(C(c2cc3ccccc3o2)c2nnnn2C(C)(C)C)CC1 (stereo unspecified)	75.2*	.	.	.	.	4.5	83.8*	67.0
CC(C)c1c(C(=O)N/N=C/c2ccsc2)nnn1-c1nonc1N	-14.8	-5.1	-0.4	-19.5	0.2	-1.3	.	.
CCC(O)C1CCN(C(=O)c2cc(COc3ccc4ncccc4c3)on2)CC1 (stereo unspecified)	77.9*	2.5	-2.3	-4.9	.	-4.9	95.7*	85.3*
Cc1ccc(Cl)cc1N1CCN(C(=O)COc2ccc(S(=O)(=O)NC(C)C)cc2)CC1	55.8	2.7	-13.4	10.4	1.0	8.8	63.9	41.9
CNC(=S)N/N=C(\C)c1ccc(Cl)c(Cl)c1	-1.7	1.3	5.1	1.8	-2.0	4.1	.	.
COc1ccc(CNC(=O)c2cccc3c(-c4cccc(C(N)=O)c4)coc23)cc1OC	52.9	.	-41.5	.	.	14.7	64.3	57.0
Cc1cc(NC(=O)CSc2ccc(-c3ccc(F)cc3)nn2)no1	-22.4	1.3	-6.0	-3.9	-2.0	7.4	.	.
CCCCC[C@@H]1C=C(C(=O)O)[C@H](c2ccc(CC)cc2)N1S(=O)(=O)c1ccc(C)cc1	51.6	.	.	.	7.6	3.3	-0.8	11.4
O=C(NC1CCCCCCC1)c1cc(COc2ccc3ncccc3c2)on1	79.6*	.	-25.4	.	-0.9	-6.7	95.4*	87.6*
CCOc1ccc(NS(=O)(=O)c2ccc(C(=O)N3CCCCCC3)cc2)cc1	73.2*	-3.7	-20.9	3.6	-0.4	-1.5	23.0	47.1
COc1cc2ncnc(NCc3cccs3)c2cc1OC	-18.7	0.0	10.6	-0.7	0.5	-2.4	.	.
COc1ccc(C(=O)Nc2nc3ccccc3s2)c(OC)c1	97.4*	0.6	-1.6	2.4	-7.8	-1.7	89.3*	86.1*
SMILES	NR2E3 ag-1	NR2E3 ag-2	Vif inh	core dimer inh	DAGLB inhibitor	MT1-MMP act inh	NR2E3 ag confirm	VP16 counter
COc1ccc(NC(C)=O)cc1S(=O)(=O)NCc1ccc2c(c1)OCO2	21.2	.	-2.5	.	-0.7	2.0	.	.
Cc1nn(C)c(C)c1/C=C/C(=O)c1ccc(Cl)cc1Cl	75.7*	2.9	-1.3	-0.2	-3.0	0.3	99.6*	85.0*
COc1ccc(-[n+]2c(C)cc(/C=C3\Sc4ccccc4N3C)cc2C)cc1	92.5*	-7.7	-2.5	-27.9	-9.4	-277.2	98.6*	92.4*
N#Cc1c(-c2ccccc2)nc(SCc2ccc(Cl)cc2)[nH]c1=O	72.2*	5.6	-2.3	3.0	12.1	3.5	58.4	35.7
O=C(NNC(=O)c1ccc2nonc2c1)Nc1ccc(Cl)cc1	-0.6	-0.7	4.7	-0.7	.	1.4	.	.
Cc1ccc(NC(=O)C(C)c2cccc(C(=O)c3ccccc3)c2)cc1O (stereo unspecified)	64.9	0.7	-6.8	3.9	-2.3	-3.6	94.6*	80.1*
O=C(Cn1cnc2ccccc21)Nc1ccc(SC(F)F)cc1	67.7	3.8	-26.5	-11.5	-4.3	0.3	94.3*	77.8*
Cc1ccc(C)c(NC(=S)NCC(c2ccccc2)N(C)C)c1 (stereo unspecified)	58.4	-2.0	-5.4	-3.9	-1.0	4.0	-14.0	-0.8
Nc1nc(N)c2c(ccc3c2ccn3Cc2cccc([N+](=O)[O-])c2)n1	37.9	.	-0.2	.	.	-18.4	.	.
Nc1ncc(Br)cc1S(=O)(=O)Nc1cc(C(F)(F)F)cc(C(F)(F)F)c1	108.6*	-0.1	-5.4	-2.4	13.8	4.9	100.6*	89.9*
Cc1ccc(S(=O)(=O)C[C@@H]2OC[C@H](C(C)C)N2S(=O)(=O)c2ccc(C)cc2)cc1	.	.	.	.	.	-3.2	.	.
CCCOc1ccc(/C(O)=C2/C(=O)C(=O)N(CCOC)C2c2cccnc2)cc1 (stereo unspecified)	.	5.0	.	-0.4	.	.	.	.
CSc1ccc(CN2CCC(C)(Oc3ccc(F)cc3)C2)cc1 (stereo unspecified)	-9.9	.	1.7	.	.	-0.2	.	.
c1ccc(-c2nc(N3CCOCC3)c3ccccc3n2)nc1	-17.9	0.4	-3.8	1.7	-1.5	7.0	.	.
COC(=O)c1ccccc1NC(=O)NN1CCN(C)CC1	-12.4	4.2	-7.5	-5.0	-0.7	-1.6	.	.

Compound activity from PubChem.
